According to ChEMBL document CHEMBL1134792, “Antimitotic antitumor agents: synthesis, structure-activity relationships, and biological characterization of N-aryl-N'-(2-chloroethyl)ureas as new selective alkylating agents” (J Med Chem, 2001):
Active and inactive are the calls of the source. No cut-off for these calls is given here.

Columns and labels:
L1210 = assay: Dose required to inhibit cell growth was determined against L1210 cell line of murine lymphocytotic leukemia; assay type: functional, cell-based; details: Mus musculus
How it was run: (§1)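 Alamar Blue growth assay. (1–5) × 10^3 cells per well preincubated 24 h, then exposed to increasing drug concentrations for 72 h at 37 °C. Medium replaced with PBS containing 20% Alamar Blue, fluorescence read at 485/590 nm. IC50 is the dose inhibiting growth by 50%.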

K562 = assay: Dose required to inhibit cell growth was determined against K562 cell line of chronic myelogenous leukemia; assay type: functional, cell-based; details: Homo sapiens; how it was run: as §1
CHO [1] = assay: Dose required to inhibit cell growth was determined against CHO cell line; assay type: functional, cell-based; details: Cricetulus griseus; how it was run: as §1
LoVo [2] = assay: Dose to inhibit cell growth determined against LoVo cell line of human adenocarcinoma; assay type: functional, cell-based; how it was run: as §1
P388 [3] = assay: Dose required to inhibit cell growth was determined against P388D1 cell line of murine lymphocytotic leukemia; assay type: functional, cell-based; details: Mus musculus; how it was run: as §1
MDA-MB-231 [4] = assay: Dose required to inhibit cell growth was determined against MDA-MB-231 cell line of human non-hormone dependent breast carcinoma; assay type: functional, cell-based; how it was run: as §1
HT-29 = assay: Dose required to inhibit cell growth was determined against HT-29 cell line of human adenocarcinoma; assay type: functional, cell-based; how it was run: as §1
[5] = target: T1, Glutathione reductase, mitochondrial (Homo sapiens) (UniProt P00390); assay: Glutathione reductase activity was measured after incubation with a conc. of 500 uM; assay type: functional
T1 sequence (whole entry): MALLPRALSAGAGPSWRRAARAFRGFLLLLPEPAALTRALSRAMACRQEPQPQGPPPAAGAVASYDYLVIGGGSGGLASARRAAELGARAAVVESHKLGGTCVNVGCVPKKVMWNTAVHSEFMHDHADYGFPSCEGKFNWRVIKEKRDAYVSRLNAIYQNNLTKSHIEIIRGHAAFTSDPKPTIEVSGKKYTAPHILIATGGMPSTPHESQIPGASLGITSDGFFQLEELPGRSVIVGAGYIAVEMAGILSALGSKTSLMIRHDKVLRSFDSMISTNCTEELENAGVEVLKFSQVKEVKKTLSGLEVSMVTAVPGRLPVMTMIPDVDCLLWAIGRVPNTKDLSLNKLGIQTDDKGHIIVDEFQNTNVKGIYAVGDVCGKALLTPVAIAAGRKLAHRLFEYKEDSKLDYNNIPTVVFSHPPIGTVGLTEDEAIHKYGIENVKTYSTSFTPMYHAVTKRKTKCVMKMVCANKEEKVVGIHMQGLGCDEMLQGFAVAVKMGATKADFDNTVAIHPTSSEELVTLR
How it was run: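 Purified glutathione reductase (0.016 U/mL) with 100 µM NADPH, 1 mM EDTA, 1 mg/mL BSA and 500 µM drug (from 2% ethanol solution) in 0.1 M phosphate pH 7.4, preincubated 60 min at 30 °C. GSSG was then added for 60 min at 30 °C. Activity is the […] over 3 min, as % of no-drug control, in triplicate.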

[6] = Alkylating activity by using 4-(4-nitrobenzyl)-pyridine(NBP) colorimetric assay
How it was run: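 NBP colorimetric assay. Drug at 400 nmol/mL in ethanol was mixed with 10% NBP in ethanol and 50 mM sodium acetate pH 4.3, then heated at 80 °C for 60, 90, 120 or 150 min. Samples were chilled and basified with KOH/ethanol, and A570 was read against a drug-free blank. The alkylation rate (A570/min) is the slope of a linear regression of absorbance vs time. Mean ± SD of ≥3 independent experiments.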

MDA-MB-231 [7] = assay: Beta tubulin alkylation activity in MDA-MB-231 cells; assay type: functional, Homo sapiens; design: concentration or dose not given beside the values
How it was run: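 MDA-MB-231 cells (~5 × 10^6), exponentially growing, exposed to 30 μM compound for 24 h at 37 °C. Lysed in Laemmli buffer, run on 10% SDS-PAGE, immunoblotted with anti-β-tubulin (TUB 2.1, 1:500) and peroxidase anti-mouse secondary, ECL detection. Normal and alkylated band densities integrated to give % alkylated β-tubulin. Representative of three experiments.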

[8] = Glutathione activity was measured after incubation with a conc. of 500 uM
How it was run: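 Cell-free thiol assay. GSH 500 µM with 1 mM EDTA and 500 µM drug (from 2% ethanol solution) in 0.1 M phosphate buffer pH 7.4, 60 min at room temperature. DTNB (0.133 mM) was then added and A412 read. Reported as % of no-drug control, in triplicate.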

MDA-MB-231 [9] = assay: DNA damages caused in MDA-MB-231 cells after 2 hr compound exposure to 400 uM concentration; assay type: functional, Homo sapiens
How it was run: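 Growing MDA-MB-231 cells held 2 h at 37 °C in medium with or without 400 μM compound. Cells washed in cold PBS and lysed in Tris/SDS/EDTA/deferoxamine/proteinase K buffer. DNA isolated by salting out, then 3'-end labeled by T4 DNA polymerase nucleotide exchange. Incorporated radioactivity measured by dot filtration, expressed as dCps exchanged/ng DNA. Means ± SD, ≥3 determinations.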

LoVo [10] = assay: Dose required to inhibit cell growth was determined against LoVo cell line of human adenocarcinoma; NA= Not active represents IC50 >400 uM; assay type: functional, cell-based
How it was run: (§2)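 Alamar Blue growth-inhibition assay. Cells ((1–5) × 10³ per well) were preincubated for 24 h, then exposed to increasing drug concentrations for 72 h at 37 °C. Alamar Blue (20%) was added and fluorescence read at ex 485 / em 590 nm. IC50 is the dose inhibiting growth by 50%. Means of ≥3 independent determinations.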

MDA-MB-231 [11] = assay: Dose required to inhibit cell growth was determined against MDA-MB-231 cell line of human non-hormone dependent breast carcinoma; NA= Not active represents IC50 >400 uM; assay type: functional, cell-based; how it was run: as §2
P388 [12] = assay: Dose required to inhibit cell growth was determined against P388D1 cell line of murine lymphocytotic leukemia; NA= Not active represents IC50 >400 uM; assay type: functional, cell-based; details: Mus musculus; how it was run: as §2
MDA-MB-231 [13] = assay: Dose required to inhibit cell growth was determined against MDA-MB-231 cell line of human non-hormone dependent breast carcinoma; Not active represents IC50 >400 uM; assay type: functional, cell-based; how it was run: as §2
CHO [14] = assay: Dose required to inhibit cell growth was determined against CHO cell line; Not active represents IC50 >400 uM; assay type: functional, cell-based; details: Cricetulus griseus; how it was run: as §2

| IC50 (L1210) [µM] | IC50 (K562) [µM] | IC50 (LoVo [2]) [µM] | IC50 (P388 [3]) [µM] | IC50 (MDA-MB-231 [4]) [µM] | IC50 (HT-29) [µM] | SMILES | IC50 (CHO [1]) [µM] | other results |
| --- | --- | --- | --- | --- | --- | --- | --- | --- |
| 12 | 10 | 10 | 10 | 19 | 22 | CCCCc1ccc(NC(=O)NCCCl)cc1 | 18 |  |
|  |  |  |  |  |  | Cc1cccc(C)c1NC(=O)NCCCl |  | NA (LoVo [10]): inactive; NA (MDA-MB-231 [11]): inactive; NA (P388 [12]): inactive |
| 14 | 15 |  |  | 32 | 33 | CC(C)CCc1ccc(NC(=O)NCCCl)cc1 | 19 |  |
| 19 | 21 |  |  | 34 | 36 | CC(C)(C)Cc1ccc(NC(=O)NCCCl)cc1 | 35 |  |
|  |  | 60 | 75 | 60 |  | Cc1cccc(NC(=O)NCCCl)c1 |  |  |
| 8.8 | 10 | 8.8 | 8.6 | 20 | 20 | Cc1cc(C)cc(NC(=O)NCCCl)c1 | 24.7 |  |
|  |  |  |  |  |  | CCCCCCCCCCc1ccc(NC(=O)NCCCl)cc1 |  | NA (LoVo [10]): inactive; NA (MDA-MB-231 [11]): inactive; NA (P388 [12]): inactive |
|  |  |  |  |  |  | Cc1cccc(NC(=O)NCCCl)c1C |  | NA (LoVo [10]): inactive; NA (MDA-MB-231 [11]): inactive; NA (P388 [12]): inactive |
|  |  |  |  |  |  | Cc1cc(C)c(NC(=O)NCCCl)c(C)c1 |  | NA (LoVo [10]): inactive; NA (MDA-MB-231 [11]): inactive; NA (P388 [12]): inactive |
| 27 | 17 | 36 | 34 | 27 | 24 | O=C(NCCCl)Nc1cccc(I)c1 | 35 |  |
|  |  |  |  |  |  | O=c1[nH]c2ccccc2c(=O)n1CCCl |  | NA (LoVo [10]): inactive; NA (MDA-MB-231 [11]): inactive; NA (P388 [12]): inactive |
| 16 | 18 | 22 | 22 | 44 | 38 | O=C(NCCCl)Nc1ccc(C2CCCCC2)cc1 | 23 |  |
| 6 | 23 |  |  | 52 | 21 | CC(Cl)CNC(=O)Nc1ccc(C(C)(C)C)cc1 (stereo unspecified) | 52 |  |
| 2.7 | 2.5 | 3.2 | 5.2 | 5 | 6.4 | CCc1ccc(NC(=O)NCCCl)cc1 | 6.4 |  |
| 11 | 11 |  |  | 24 | 21 | CC(C)Cc1ccc(NC(=O)NCCCl)cc1 | 23 |  |
| 3.8 | 3.5 | 3.5 | 4.2 | 7.2 | 5.4 | Cc1ccc(NC(=O)NCCCl)cc1C | 8.7 |  |
|  |  |  |  |  |  | CCCCCCCCCCCCc1ccc(NC(=O)NCCCl)cc1 |  | NA (LoVo [10]): inactive; NA (MDA-MB-231 [11]): inactive; NA (P388 [12]): inactive |
| 5.4 | 30 |  |  | 131 | 35 | CCCNC(=O)Nc1ccc(C(C)(C)C)cc1 | 132 |  |
| 9.6 | 9.1 | 23 | 11 | 31 | 14 | O=C(NCCCl)Nc1ccc(Cl)cc1 | 19 |  |
| 16 | 16 | 20 | 30 | 25 | 23 | Cc1ccc(NC(=O)NCCCl)cc1 | 26 |  |
| 8.1 | 4.6 | 11 | 10 | 10 | 9 | O=C(NCCCl)Nc1ccc(Br)cc1 | 10 |  |
| 118 | 107 | 150 | 130 | 150 |  | O=C(NCCCl)Nc1cccc2ccccc12 | 106 |  |
|  |  |  |  |  |  | Cc1ccccc1NC(=O)NCCCl |  | NA (LoVo [10]): inactive; NA (MDA-MB-231 [11]): inactive; NA (P388 [12]): inactive |

| SMILES | IC50 (L1210) [µM] | IC50 (K562) [µM] | IC50 (LoVo [2]) [µM] | IC50 (P388 [3]) [µM] | IC50 (MDA-MB-231 [4]) [µM] | IC50 (HT-29) [µM] | IC50 (CHO [1]) [µM] | other results |
| --- | --- | --- | --- | --- | --- | --- | --- | --- |
| CC(C)(C)c1ccc(NC(=O)NCCCl)cc1 | 3 | 3.5 | 4.1 | 5.2 | 6.2 | 9.1 | 6.3 | Activity [5]: 100%; Activity [6]: 3.1 A570 min-1; Activity (MDA-MB-231 [7]): 44%; Activity [8]: 100%; DNA damage (MDA-MB-231 [9]): 2.22 10e7 exchanged dCps (ng of DNA) |
| CCNC(=O)Nc1ccc(C(C)CC)cc1 (stereo unspecified) | 43 | 101 |  |  |  | 132 |  | NA (MDA-MB-231 [13]): inactive; NA (CHO [14]): inactive |
| CCCCCCCc1ccc(NC(=O)NCCCl)cc1 | 13 | 16 | 15 | 18 | 30 | 25 | 22 |  |
| CCCNC(=O)Nc1ccc(C(C)C)cc1 | 14 | 52 |  |  |  | 76 | 133 | NA (MDA-MB-231 [13]): inactive |
| CCCCCCCCc1ccc(NC(=O)NCCCl)cc1 |  |  | 29 | 32 | 33 |  |  |  |
| CCCc1ccc(NC(=O)NCCCl)cc1 | 9 | 8.2 | 10 | 11 | 18 | 23 | 19 |  |
| CC(C)c1ccc(NC(=O)NCCCl)cc1 | 1.2 | 1.3 | 1 | 2.1 | 2.5 | 5 | 3.2 | Activity [5]: 100%; Activity [6]: 3 A570 min-1; Activity (MDA-MB-231 [7]): 65%; Activity [8]: 100% |
| CCCCCc1ccc(NC(=O)NCCCl)cc1 | 5.4 | 6.1 | 5.2 | 7.3 | 12 | 12 | 13 | Activity [5]: 99%; Activity [6]: 2.9 A570 min-1; Activity (MDA-MB-231 [7]): 40%; Activity [8]: 100%; DNA damage (MDA-MB-231 [9]): 1.93 10e7 exchanged dCps (ng of DNA) |
| CCC(C)c1ccc(NC(=O)NCCCl)cc1 (stereo unspecified) | 1.3 | 1.3 | 2.2 | 2.4 | 3.1 | 3.6 | 4 | Activity [5]: 100%; Activity [6]: 3.1 A570 min-1; Activity (MDA-MB-231 [7]): 76%; Activity [8]: 100% |
| CCCNC(=O)Nc1ccc(C(C)CC)cc1 (stereo unspecified) | 30 | 106 |  |  |  | 133 |  | NA (MDA-MB-231 [13]): inactive; NA (CHO [14]): inactive |
